In article PMC4969713 (Journal of Alzheimer's Disease, 2016):
Where a name gives a salt, the structure may show the parent alone.

Key:
hNav1.5 = hNav1.5 (Homo sapiens, UniProt Q14524); experiment: Cardiac channel inhibition, hNav1.5; format: cell-based
[1] = Metabolism in rat microsomes; format: in vitro ADME; conditions: for Remaining quantity: AVN-101 1 μM, RLM
Dopaminergic receptors = experiment: Radioligand competition, dopaminergic receptors; format: binding; conditions: compared to the 5-HT7 receptor
Caco-2 permeability = conditions: human
hERG channel = hERG channel (Homo sapiens, UniProt Q12809); experiment: Target panel binding, hERG channel
Monkeys (Macaca mulatta) = experiment: Q-T interval, monkeys; format: in vivo; conditions: 1 mg/kg IV; not affected
[2] = Metabolism in human liver S9 fraction; format: in vitro ADME; conditions: for half-life at 1 µM / half-life at 2 µM: human, liver S9 fraction
[3] = Pharmacokinetics in Wistar rats, IV/IP/PO; format: in vivo; conditions: for Fabs: based on AUC0 ⟶240; for Cmax / Tmax / half-life / k el / AUC: Wistar, rat, plasma, 5 mg/kg
5-HT2A receptor = 5-HT2A receptor (Homo sapiens, UniProt P28223); experiment: Radioligand binding competition, 5-HT2A
histamine H2 receptor = histamine H2 receptor (Homo sapiens, UniProt P25021); experiment: Radioligand binding competition, histamine H2
femur bone marrow cells = experiment: Chromosomal aberrations in femur bone marrow cells; format: in vivo, mice
How it was run: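 Mice 8–12 weeks old, male and female, were dosed orally with test compound or cyclophosphamide 20 mg/kg. Schedule was single dose with kill at 24 h, or qd for 5 days with kill 6 h after the last dose. Colchicine 4 mg/kg was given orally 2.5 h before decapitation. Femur marrow was put into 0.55% KCl at 37°C for 15 min, then spun. Scoring covered 100 metaphases per animal (500 per group), expressed as % aberrant cells.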

[4] = tested on: rhesus macaques (Macaca Mulatta); experiment: 30 days toxicity, monkeys; format: in vivo; conditions: 5 mg/kg PO daily
[5] = Metabolism in rat liver S9 fraction; format: in vitro ADME; conditions: for half-life at 1 µM / half-life at 2 µM: rat, liver S9 fraction
[6] = Metabolism in human microsomes; format: in vitro ADME; conditions: for Remaining quantity: HLM
male BALB/c mice = experiment: Passive avoidance, scopolamine-induced amnesia, mice; format: in vivo
male SHK mice = experiment: Apomorphine-induced disruption of pre-pulse inhibition; format: in vivo; conditions: IP
How it was run: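 Male SHK mice received apomorphine as the pro-psychotic agent to disrupt pre-pulse inhibition. Groups: untreated control, apomorphine alone, haloperidol 1 mg/kg as positive control, and test compound at several doses. Groups were compared with the apomorphine-only group by Student test.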

hKvLQT1-hminK (IKs) = hKvLQT1-hminK (IKs) (Homo sapiens, UniProt P51787); experiment: Cardiac channel inhibition, IKs; format: cell-based
Adrenergic α2A = Adrenergic α2A (Homo sapiens, UniProt P08913); experiment: Radioligand competition, adrenergic α2A; format: binding; conditions: Ki
5-HT1A receptor = 5-HT1A receptor (Homo sapiens, UniProt P08908); experiment: Radioligand binding competition, 5-HT1A
male adult SHK mice = experiment: 14 days toxicity, mice; format: in vivo; conditions: 5 mg/kg PO daily
How it was run: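 Mice randomly assigned to a vehicle group or a 5 mg/kg group.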

5-HT2B receptor = 5-HT2B receptor (Homo sapiens, UniProt P41595); experiment: Intracellular Ca2+ mobilization in HEK 297 cells expressing 5-HT2B; format: cell-based
Adrenergic α1B = Adrenergic α1B (Homo sapiens, UniProt P35368); experiment: Radioligand competition, adrenergic α1B; format: binding
[7] = biological target: human recombinant H2 receptors (Homo sapiens, UniProt P25021); experiment: Amthamine-induced cAMP accumulation in CHO-K1 cells; format: cell-based
How it was run: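 CHO-K1 cells exogenously expressing recombinant human H2 receptor were stimulated with 50 nM amthamine. Intracellular cAMP accumulation was registered, and blockade of this response by test compound was measured.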

[8] = read-out: % Inhibition at 31.6μM
[9] = 1 mg/kg PO qd for 5 days, females
[10] = 1 mg/kg PO qd for 5 days, males

Chain of 5-HT2B receptor (P41595 whole entry): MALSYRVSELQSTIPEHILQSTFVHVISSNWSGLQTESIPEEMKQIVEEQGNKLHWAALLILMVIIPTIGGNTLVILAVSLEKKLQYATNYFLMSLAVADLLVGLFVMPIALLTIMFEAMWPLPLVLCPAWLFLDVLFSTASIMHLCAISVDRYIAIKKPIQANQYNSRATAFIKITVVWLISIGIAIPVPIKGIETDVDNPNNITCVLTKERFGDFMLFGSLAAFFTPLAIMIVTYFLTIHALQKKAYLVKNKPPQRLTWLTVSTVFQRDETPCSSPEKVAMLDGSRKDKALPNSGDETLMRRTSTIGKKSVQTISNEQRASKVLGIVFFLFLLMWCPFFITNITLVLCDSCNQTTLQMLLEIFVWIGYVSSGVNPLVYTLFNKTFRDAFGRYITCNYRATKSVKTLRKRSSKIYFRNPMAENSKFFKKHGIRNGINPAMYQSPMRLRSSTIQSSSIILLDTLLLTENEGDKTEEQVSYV
Chain of human recombinant H2 receptors (P25021 whole entry): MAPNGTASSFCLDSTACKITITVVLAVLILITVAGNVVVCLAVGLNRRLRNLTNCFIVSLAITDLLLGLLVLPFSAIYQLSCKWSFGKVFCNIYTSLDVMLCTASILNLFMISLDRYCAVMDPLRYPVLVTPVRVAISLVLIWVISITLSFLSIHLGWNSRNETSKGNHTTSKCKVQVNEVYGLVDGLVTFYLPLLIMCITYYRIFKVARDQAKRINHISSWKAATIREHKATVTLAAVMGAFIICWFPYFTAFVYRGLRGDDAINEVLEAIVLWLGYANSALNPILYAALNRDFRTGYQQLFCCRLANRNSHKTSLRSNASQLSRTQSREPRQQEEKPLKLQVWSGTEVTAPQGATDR
Chain of hKvLQT1-hminK (IKs) (P51787 whole entry): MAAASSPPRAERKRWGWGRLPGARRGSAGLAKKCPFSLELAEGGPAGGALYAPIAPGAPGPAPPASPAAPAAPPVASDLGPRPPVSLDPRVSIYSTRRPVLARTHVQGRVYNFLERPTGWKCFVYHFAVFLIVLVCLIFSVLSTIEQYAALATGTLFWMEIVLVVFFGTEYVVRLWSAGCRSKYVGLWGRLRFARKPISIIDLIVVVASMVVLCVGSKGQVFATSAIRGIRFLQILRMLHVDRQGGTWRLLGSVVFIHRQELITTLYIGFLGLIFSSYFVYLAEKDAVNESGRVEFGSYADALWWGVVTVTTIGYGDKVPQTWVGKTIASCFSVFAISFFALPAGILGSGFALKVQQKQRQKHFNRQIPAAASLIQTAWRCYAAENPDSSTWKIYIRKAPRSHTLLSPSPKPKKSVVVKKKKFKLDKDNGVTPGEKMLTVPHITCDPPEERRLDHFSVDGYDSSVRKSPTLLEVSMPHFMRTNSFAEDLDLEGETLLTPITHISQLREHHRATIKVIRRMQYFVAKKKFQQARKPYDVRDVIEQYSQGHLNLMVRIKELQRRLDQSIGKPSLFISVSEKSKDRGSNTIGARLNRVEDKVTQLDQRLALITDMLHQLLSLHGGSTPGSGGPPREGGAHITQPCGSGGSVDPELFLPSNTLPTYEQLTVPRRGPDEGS
Chain of hNav1.5 (Q14524 whole entry): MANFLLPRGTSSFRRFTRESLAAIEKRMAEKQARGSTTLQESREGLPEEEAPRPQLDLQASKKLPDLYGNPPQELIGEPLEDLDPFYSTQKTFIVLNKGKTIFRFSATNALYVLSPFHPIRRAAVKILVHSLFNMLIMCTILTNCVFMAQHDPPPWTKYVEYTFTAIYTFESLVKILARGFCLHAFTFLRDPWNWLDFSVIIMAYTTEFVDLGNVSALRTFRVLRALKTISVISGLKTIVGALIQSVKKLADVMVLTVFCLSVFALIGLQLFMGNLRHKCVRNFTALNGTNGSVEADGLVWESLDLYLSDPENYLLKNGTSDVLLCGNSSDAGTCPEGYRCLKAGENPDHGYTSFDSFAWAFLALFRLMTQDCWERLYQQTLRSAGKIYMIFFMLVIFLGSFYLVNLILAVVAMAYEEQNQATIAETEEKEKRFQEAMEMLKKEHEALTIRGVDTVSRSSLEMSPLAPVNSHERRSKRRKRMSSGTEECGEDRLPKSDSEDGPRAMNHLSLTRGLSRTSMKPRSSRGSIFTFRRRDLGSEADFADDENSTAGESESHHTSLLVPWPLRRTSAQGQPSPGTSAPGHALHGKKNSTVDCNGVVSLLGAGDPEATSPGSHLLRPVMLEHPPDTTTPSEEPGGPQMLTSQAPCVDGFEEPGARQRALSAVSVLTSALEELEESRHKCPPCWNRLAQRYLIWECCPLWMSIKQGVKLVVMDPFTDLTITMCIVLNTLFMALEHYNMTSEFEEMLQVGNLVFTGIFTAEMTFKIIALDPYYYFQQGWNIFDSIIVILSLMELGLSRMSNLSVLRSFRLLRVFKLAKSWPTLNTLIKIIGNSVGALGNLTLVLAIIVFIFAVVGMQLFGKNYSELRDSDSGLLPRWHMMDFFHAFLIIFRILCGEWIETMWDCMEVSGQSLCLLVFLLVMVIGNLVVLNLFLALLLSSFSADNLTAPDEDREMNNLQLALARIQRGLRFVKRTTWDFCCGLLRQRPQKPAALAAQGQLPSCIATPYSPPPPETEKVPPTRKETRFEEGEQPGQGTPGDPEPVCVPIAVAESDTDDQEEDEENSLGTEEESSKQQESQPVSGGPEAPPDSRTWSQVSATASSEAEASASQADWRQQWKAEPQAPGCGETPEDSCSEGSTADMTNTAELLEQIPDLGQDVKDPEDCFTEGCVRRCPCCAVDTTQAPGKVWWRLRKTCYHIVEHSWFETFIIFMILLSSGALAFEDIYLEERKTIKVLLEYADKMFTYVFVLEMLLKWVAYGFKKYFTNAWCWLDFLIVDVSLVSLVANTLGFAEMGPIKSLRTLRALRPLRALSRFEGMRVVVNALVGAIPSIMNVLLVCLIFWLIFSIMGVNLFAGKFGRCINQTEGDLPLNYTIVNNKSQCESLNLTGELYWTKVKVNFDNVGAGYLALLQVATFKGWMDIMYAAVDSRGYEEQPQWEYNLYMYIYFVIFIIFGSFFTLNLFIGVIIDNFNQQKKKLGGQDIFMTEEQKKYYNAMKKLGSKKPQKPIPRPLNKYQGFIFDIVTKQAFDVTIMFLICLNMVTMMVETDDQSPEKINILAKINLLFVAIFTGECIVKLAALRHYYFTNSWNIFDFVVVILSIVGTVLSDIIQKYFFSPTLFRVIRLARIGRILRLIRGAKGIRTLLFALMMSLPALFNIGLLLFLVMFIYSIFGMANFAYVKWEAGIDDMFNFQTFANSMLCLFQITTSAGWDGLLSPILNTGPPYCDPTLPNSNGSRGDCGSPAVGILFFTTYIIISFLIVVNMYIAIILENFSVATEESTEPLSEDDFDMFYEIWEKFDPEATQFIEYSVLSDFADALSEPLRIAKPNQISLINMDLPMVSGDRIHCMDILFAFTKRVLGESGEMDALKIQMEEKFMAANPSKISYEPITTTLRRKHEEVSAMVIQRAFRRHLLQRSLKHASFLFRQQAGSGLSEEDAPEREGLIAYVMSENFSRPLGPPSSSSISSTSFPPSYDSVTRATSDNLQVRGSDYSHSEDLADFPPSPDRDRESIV
Chain of Adrenergic α2A (P08913 whole entry): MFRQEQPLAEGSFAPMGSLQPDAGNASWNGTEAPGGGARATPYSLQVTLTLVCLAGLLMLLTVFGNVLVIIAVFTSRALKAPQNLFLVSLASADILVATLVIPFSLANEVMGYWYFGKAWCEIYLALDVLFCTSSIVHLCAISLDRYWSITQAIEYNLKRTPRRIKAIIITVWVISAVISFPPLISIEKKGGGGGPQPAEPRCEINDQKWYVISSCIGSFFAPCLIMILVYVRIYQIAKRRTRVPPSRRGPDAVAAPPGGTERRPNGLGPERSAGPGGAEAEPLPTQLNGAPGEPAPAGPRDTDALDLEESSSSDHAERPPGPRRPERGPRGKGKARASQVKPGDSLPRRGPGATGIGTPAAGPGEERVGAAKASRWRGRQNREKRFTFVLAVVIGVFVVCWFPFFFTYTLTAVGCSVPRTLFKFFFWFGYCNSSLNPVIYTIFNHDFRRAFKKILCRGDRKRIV
Chain of Adrenergic α1B (P35368 whole entry): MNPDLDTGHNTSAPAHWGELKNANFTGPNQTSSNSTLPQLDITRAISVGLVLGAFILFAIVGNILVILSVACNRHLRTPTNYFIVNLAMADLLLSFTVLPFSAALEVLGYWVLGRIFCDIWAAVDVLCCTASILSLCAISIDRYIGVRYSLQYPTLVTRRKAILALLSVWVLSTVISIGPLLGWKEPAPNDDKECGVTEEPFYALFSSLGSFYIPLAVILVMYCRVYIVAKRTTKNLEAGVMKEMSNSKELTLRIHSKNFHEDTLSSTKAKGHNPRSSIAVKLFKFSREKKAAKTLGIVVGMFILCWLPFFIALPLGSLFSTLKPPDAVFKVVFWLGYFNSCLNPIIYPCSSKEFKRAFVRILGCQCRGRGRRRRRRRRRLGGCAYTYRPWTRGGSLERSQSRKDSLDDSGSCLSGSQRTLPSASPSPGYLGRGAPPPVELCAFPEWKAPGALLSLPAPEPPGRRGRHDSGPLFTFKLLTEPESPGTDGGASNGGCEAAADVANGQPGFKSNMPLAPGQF
Chain of histamine H2 receptor (P25021 whole entry): as the sequence (P25021 whole entry) above

Cc1ccc2c(c1)c1c(n2CCc2ccccc2)CCN(C)C1 [AVN-101, 2,8-dimethyl-5-penethyl-2,3,4,5-tetra-hydro-1h-pyrido[[4,3-B]]indole hydrochloride]
IC50 (hNav1.5): 2400 nM | inhibition at 31.6 µM (hNav1.5; [8]): 97% | k el ([1]; 1μM): 0.352 | Remaining quantity ([1]; 7.9 min): <1% | Remaining quantity ([1]; 30 min): <1% | half-life at 1 µM ([1]; rat, liver microsomes): 1.97 min | k el at 1 μM ([1]; rat, liver microsomes): 0.00558 s⁻¹ | microsomal CLint at 1 µM ([1]; rat, liver microsomes): 703 µL/min/mg | affinity (Dopaminergic receptors): very low affinity | Papp (Caco-2 permeability): 19 ± 1.8 ×10⁻⁶ cm/s | Papp B→A (Caco-2 permeability): 21 ± 2.1 ×10⁻⁶ cm/s | binding (hERG channel): does not bind | QT interval (Monkeys (Macaca mulatta)): 0.22 ± 0.04 s | heart rate (Monkeys (Macaca mulatta)): ca. 175 beats/min | half-life at 1 µM ([2]; T1/2, +NADPH+UDPGA): 26.2 min | half-life at 2 µM ([2]; T1/2, +NADPH+UDPGA): 58.9 min | half-life at 1 µM ([2]; T1/2, +NADPH): 24.8 min | half-life at 2 µM ([2]; T1/2, +NADPH): 87.1 min | metabolism with UDPGA only ([2]; phase 2 co-factor UDPGA only): no metabolism | Fabs ([3]; IP 5 mg/kg): 26.3% | Fabs ([3]; PO 5 mg/kg): 8.5% | Cmax ([3]; ip): 278 ng/mL | Tmax ([3]; ip): 5 min | half-life ([3]; ip): 177 min | k el ([3]; ip): 6.5e-05 s⁻¹ | AUC ([3]; ip, AUC0 ⟶240, IP 5 mg/kg): 1900 ng·h/mL | AUC ([3]; ip, AUC0 ⟶∞, IP 5 mg/kg): 2830 ng·h/mL | Cmax ([3]; iv): 847 ng/mL | Tmax ([3]; iv): 5 min | half-life ([3]; iv): 57.5 min | k el ([3]; iv): 0.000202 s⁻¹ | AUC ([3]; iv, AUC0 ⟶240, IV 5 mg/kg): 721 ng·h/mL | AUC ([3]; iv, AUC0 ⟶∞, IV 5 mg/kg): 7530 ng·h/mL | Cmax ([3]; po): 50 ng/mL | Tmax ([3]; po): 5 min | half-life ([3]; po): 117 min | k el ([3]; po): 9.83e-05 s⁻¹ | AUC ([3]; po, AUC0 ⟶240, PO 5 mg/kg): 614 ng·h/mL | AUC ([3]; po, AUC0 ⟶∞, PO 5 mg/kg): 810 ng·h/mL | Ki (5-HT2A receptor): 1.2 to 2 nM | Ki (histamine H2 receptor): 89 nM | Cells with multiple aberrations (femur bone marrow cells; [9]): 0% | Total altered metaphases (%) (femur bone marrow cells; [9]): 0.8 ± 0.4% | cells with aberration, Double fragment (femur bone marrow cells; [9]): 0% | cells with aberration, Single fragment (femur bone marrow cells; [9]): 0.8% | cells with aberration, exchanges (femur bone marrow cells; [9]): 0% | cells with aberration, gaps (femur bone marrow cells; [9]): 0% | Cells with multiple aberrations (femur bone marrow cells; [10]): 0% | Total altered metaphases (%) (femur bone marrow cells; [10]): 1.4 ± 0.5% | cells with aberration, Double fragment (femur bone marrow cells; [10]): 0% | cells with aberration, Single fragment (femur bone marrow cells; [10]): 1.2% | cells with aberration, exchanges (femur bone marrow cells; [10]): 0% | cells with aberration, gaps (femur bone marrow cells; [10]): 0.2% | Cells with multiple aberrations (femur bone marrow cells; 1 mg/kg PO single dose, males): 0% | Total altered metaphases (%) (femur bone marrow cells; 1 mg/kg PO single dose, males): 1.2 ± 0.5% | cells with aberration, Double fragment (femur bone marrow cells; 1 mg/kg PO single dose, males): 0% | cells with aberration, Single fragment (femur bone marrow cells; 1 mg/kg PO single dose, males): 1.2% | cells with aberration, exchanges (femur bone marrow cells; 1 mg/kg PO single dose, males): 0% | cells with aberration, gaps (femur bone marrow cells; 1 mg/kg PO single dose, males): 0% | Cells with multiple aberrations (femur bone marrow cells; 20 mg/kg PO single dose, males): 0% | Total altered metaphases (%) (femur bone marrow cells; 20 mg/kg PO single dose, males): 1.6 ± 0.6% | cells with aberration, Double fragment (femur bone marrow cells; 20 mg/kg PO single dose, males): 0% | cells with aberration, Single fragment (femur bone marrow cells; 20 mg/kg PO single dose, males): 0.6% | cells with aberration, exchanges (femur bone marrow cells; 20 mg/kg PO single dose, males): 0% | cells with aberration, gaps (femur bone marrow cells; 20 mg/kg PO single dose, males): 1.0% | signs of toxicity [4]: did not show any signs of toxicity | metabolism with UDPGA only ([5]; phase 2 co-factor UDPGA only): no metabolism | half-life at 1 µM ([5]; T1/2, +NADPH+UDPGA): 0.96 min | half-life at 2 µM ([5]; T1/2, +NADPH+UDPGA): 2.34 min | half-life at 1 µM ([5]; T1/2, +NADPH): 1.22 min | half-life at 2 µM ([5]; T1/2, +NADPH): 2.36 min | k el ([6]; 1μM): 0.335 | original AVN-101 consumed ([6]; 2μM, 30-min incubation): 57% | Remaining quantity ([6]; AVN-101 1 μM, 7.9 min): 3.0% | Remaining quantity ([6]; AVN-101 1 μM, 30 min): 2% | Remaining quantity ([6]; AVN-101 2 μM, 7.9 min): 40.0% | Remaining quantity ([6]; AVN-101 2 μM, 30 min): 43% | half-life at 1 µM ([6]; human, liver microsomes): 2.07 min | microsomal CLint at 1 µM ([6]; human, liver microsomes): 335 µL/min/mg | reversal of scopolamine-induced amnesia vs comparators (male BALB/c mice; AVN-101 5 mg/kg IP): equal to or more effective than either memantine or tacrine | lowest dose with preventative effect on scopolamine-induced amnesic parameters (male BALB/c mice; IP, scopolamine 0.3 mg/kg): 0.02 mg/kg | anti-amnesic dose (male BALB/c mice; scopolamine model): 0.05 mg/kg | optimal dose in restoration of PPI (male SHK mice): 0.1 to 0.5 mg/kg | effect on apomorphine-induced disruption of PPI (male SHK mice; apomorphine 20 mg/kg, Haloperidol 1 mg/kg): effective in reversing | IC50 (hKvLQT1-hminK (IKs)): 22500 nM | inhibition at 31.6 µM (hKvLQT1-hminK (IKs); [8]): 55% | Ki (Adrenergic α2A): 0.41 to 3.6 nM | Ki (5-HT1A receptor): > 30 nM | signs of toxicity (male adult SHK mice): No signs of toxicity | agonistic activity (intracellular free Ca2+) (5-HT2B receptor; AVN-101 alone, 10μM): lacked intrinsic agonistic activity | blockade of α methyl-serotonin-induced Ca2+ spike (5-HT2B receptor; αMet5-HT 5μM, AVN-101 10μM): effectively blocking | Ki (Adrenergic α1B): 9.4 nM | receptor activation [7]: activated neither H1 nor H2 receptors | blockade of agonist-induced cell response ([7]; 50 nM amthamine, cAMP accumulation): effectively blocked
